Screening results: PubChem BioAssay, SRMLSC
Yeast growth inh = yeast BB579 growth reduction in restrictive medium; S. cerevisiae BB579 growth, OD615, 48 h; inhibition, % at 10 µM; 140,000 compounds, 0.51% hits; AID 804;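 active means inhibition above a set limit, 3 SD over the mean compound inhibition, cut at about 44% in these data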
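System: Saccharomyces cerevisiae DeaD strain BB579, replicative lifespan model yeast. Buffer or medium: restrictive glucose-based CSMM-D medium. Doses: one dose, 10 µM compound with 0.25% DMSO. Timing: 4 h preincubation and 48 h exposure at 30 °C. Detection: turbidity as optical density at 615 nm. Benchmarks: amphotericin B 10 µg/mL, positive.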
RAM inhibit = yeast RAM network inhibition; AID 868; 190,000 compounds, 1.8% hits; S. cerevisiae dse1pr::URA3 reporter, 5-FOA growth OD615, 2 d; analog-sensitive cbk1-as2 kinase mutant strain; inhibition, % at 50 µM;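 active means inhibition above a set limit, 3 SD over mean compound inhibition, cut at about 8.4% in these data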;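 further: 0% = DMSO-only wells with no growth and 100% = 10 µM 1-NA-PP1 full growth; inhibition rescues growth on 5-FOA so higher OD means more RAM inhibition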
Yeast lifespan up = yeast lifespan extension. S. cerevisiae growth with nicotinamide, OD615; deaD strain in restrictive glucose medium. inhibition of the nicotinamide effect, % at 10 µM. 130,000 compounds, 0.68% hits. AID 775;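 active means inhibition above a set limit, placed 3 SD over the median of all compounds, cut at about 26% in these data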;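 further: 0% = nicotinamide-treated wells and 100% = cells grown without nicotinamide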
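assay system = DeaD-strain S. cerevisiae | buffer or medium = restrictive glucose medium | reagent = 1.5 mM nicotinamide | compound = 10 µM single point, 0.25% DMSO | incubation = 48 h compound exposure at 30 °C, humidified | signal = OD615 measurement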
* = called active by the depositor; . = not tested or not shown. An excerpt weighted towards active compounds, which were near 2.6% of everything screened.

SMILES	Yeast growth inh	RAM inhibit	Yeast lifespan up
COc1cc(O)oc1C=Nc1ccc(C(=O)O)cc1	.	2.0	.
CCSc1nnc(NC(=O)CSc2nncc(=O)n2N)s1	.	2.5	.
CCOC(=O)CN1N=C(c2ccc(Cl)s2)CSC1=O	-9.2	1.9	-4.3
CCn1c(CNC(=O)COc2ccc(C(C)C)cc2)nnc1SCC(=O)Nc1ccc(F)cc1	-13.9	10.0*	-4.6
CCOC(=O)Cn1c(=NC(=O)c2ccc([N+](=O)[O-])s2)sc2ccccc21	-39.2	6.5	5.5
Cc1cc([N+](=O)[O-])ccc1NC(=O)CSc1nccc(=O)[nH]1	.	2.5	.
O=C(COc1ccc(Cl)cc1Cl)NC(=S)Nc1ccccc1C(=O)O	.	4.3	.
O=C1C(Oc2ccccc2)C(c2cccs2)N1Cc1ccc2c(c1)OCO2 (stereo unspecified)	-52.9	2.1	-26.1
CCc1c(C)nc(SCC(=O)Nc2nc(-c3ccc(OC)cc3)cs2)[nH]c1=O	.	10.8*	.
O=C1NCCCC1C(=O)N/N=C/c1cccc(O)c1 (stereo unspecified)	100.4*	-0.1	-1.3
O=C(c1ccccc1)c1sc(N2CCOCC2)nc1-c1ccccc1	.	0.0	.
C=CCSc1nnc(NC(=O)c2nc(SCC)ncc2Cl)s1	-5.8	8.4*	9.3
CCCCc1ccc(NC(=O)COc2ccc(C(=O)Nc3ccccc3OCC)cc2)cc1	-42.3	8.7*	13.5
O=C(Nc1cc(C(F)(F)F)ccc1N1CCCCC1)c1ccco1	-3.7	2.5	-7.0
COc1ccc(C(c2c(C)[nH]n(C(N)=S)c2=O)C(C#N)C#N)cc1 (stereo unspecified)	37.2	-1.3	.
Fc1cccc2sc(Nc3nnc(-c4ccco4)o3)nc12	-46.0	2.2	93.8*
CCSc1nnc(NC(=O)C2(C)Cc3ccccc3C(=O)O2)s1 (stereo unspecified)	-2.6	-1.2	37.2*
S=C(Nc1ccc(N2CCOCC2)cc1)Nc1ccc2snnc2c1	.	-0.6	.
O=C(NC(Cc1c[nH]c2ccccc12)C(=O)O)c1ccccc1 (stereo unspecified)	8.7	-1.3	-3.5
Cn1c(=O)c(=O)n(C)c2cc(S(=O)(=O)NCCOc3ccccc3Cl)ccc21	.	2.0	.
O=C(NC(=S)Nc1nc2c(s1)CSc1ccccc1-2)c1ccccc1	-55.0	3.6	65.9*
COC(=O)c1cc(C(=O)Nc2nnc(C3CC3)s2)cc([N+](=O)[O-])c1	-47.2	2.1	-1.9
O=C(c1cncs1)N1CCCC(CNS(=O)(=O)c2cccs2)C1 (stereo unspecified)	.	0.4	.
COc1ccc(NC(=S)NNC(=O)Cn2nc(C(F)F)cc2C(F)F)cc1	-6.8	0.4	1.1
Cc1cccc(-n2ccnc2SCC(=O)N2CCCc3ccccc32)c1C	10.1	2.8	3.2
SMILES	Yeast growth inh	RAM inhibit	Yeast lifespan up
COc1ccc(-c2nn3c(-c4ccccc4)nnc3s2)cc1	-23.4	5.7	-8.2
CCSc1nnc(NC(=O)CSc2nc(C)cc(C)n2)s1	-39.1	2.0	35.9*
CN1CCC(OC(=O)c2cccc(Cl)c2)CC1	.	2.5	.
O=C(Nc1cccc2ccccc12)OCc1cncs1	.	3.2	.
CCOc1ccc(NC(=S)Nc2cccnc2)cc1	.	-0.4	.
CCCCCCOC(=O)Sc1nc2ccccc2o1	81.0*	-1.4	-26.3
COC(=O)c1ccc(C(=O)OC)c(NC(=O)CSc2cccc[n+]2[O-])c1	98.9*	-1.2	-28.5
C/C(N)=C(/C#N)C(=O)CSc1nc(C2CCCCC2)n(-c2ccccc2)n1	12.5	-0.3	58.6*
Cc1ccc(NC(=O)CSc2nnc(-c3cnccn3)n2Cc2ccco2)cc1	-49.2	3.5	-8.8
COc1ccccc1NC(=O)Cc1csc(NC(=O)c2ccccc2)n1	.	9.2*	.
c1ccc(SSc2ccccc2)cc1	3.1	1.0	27.9*
CC(C)(C)n1nc(-c2ccc(F)cc2)c2c(N)ncnc21	87.6*	-0.2	-6.1
CCOc1ccc(S(=O)(=O)NCCC2=CCCCC2)c2ccccc12	-47.0	11.1*	-3.4
COc1ccc(S(=O)(=O)Nc2ccccc2)cc1OC	-16.7	3.1	-16.8
COc1ccc(S(=O)(=O)N/N=c2\oc3c(OC)cccc3cc2S(=O)(=O)c2ccc(C)cc2)cc1OC	.	10.9*	.
Cc1ccc[n+](CC(=O)Nc2nc3ccccc3s2)c1	.	0.0	.
CN(C(=O)COC(=O)c1ccccc1SCC(=O)NC1CCCCCCC1)C1CCS(=O)(=O)C1 (stereo unspecified)	-13.1	-0.8	2.5
COc1ccc(C(=O)C(CN2CCOCC2)c2ccccc2)cc1 (stereo unspecified)	-52.8	2.2	61.3*
O=C(Nc1scc(-c2ccc(F)cc2)c1C(=O)O)c1ccco1	-18.5	3.6	97.3*
O=C(Nc1nc2ccc([N+](=O)[O-])cc2s1)c1ccco1	.	3.6	.
CC(=O)/C=C/n1c(=S)oc2ccccc21	20.8	-1.1	39.4*
O=C(Nc1cc(C(F)(F)F)ccc1Cl)C(Sc1nnc(-c2cccs2)o1)c1ccccc1 (stereo unspecified)	-28.4	4.8	-0.1
COc1cccc(-c2nnc3sc(-c4ccccc4)nn23)c1	-16.8	8.9*	.
CCOc1ccc2nc(NCCNC(=O)Nc3ccccc3)c(C#N)cc2c1	30.8	3.0	104.0*
CCOc1cc(S(=O)(=O)n2ccnc2)ccc1Cl	.	1.9	.
SMILES	Yeast growth inh	RAM inhibit	Yeast lifespan up
COc1ccc(Cc2nn3c(-c4ccccc4Br)nnc3s2)cc1	-33.0	1.1	-18.0
Cc1ccc(O)c(C(=O)c2cnc3c(c2)COc2ccc(C)cc2-3)c1	-37.7	8.7*	.
COC(=O)c1cc2occc2n1Cc1cccc(C)c1	.	1.2	.
Cc1ccc(S(=O)(=O)NCC(=O)OCc2csc(-c3ccccc3)n2)cc1	-19.6	3.2	1.3
NC(=O)C1CC(=O)N(c2ccc(OCc3c(Cl)cccc3Cl)cc2)C1 (stereo unspecified)	.	4.3	.
COc1ccc(CC(=O)NC(C)c2nnc(SCC(=O)c3ccc(OC)cc3)n2C)cc1 (stereo unspecified)	.	1.4	.
CCn1nc(C)c(NC(=O)Nc2cccc(Cl)c2Cl)c1C	.	0.6	.
COc1ccc(S(=O)(=O)n2oc(=O)cc2-c2ccccc2)cc1OC	56.9*	-0.9	18.3
CC(=O)Nc1ccc([C@H]2[C@H](C)CC[C@H]3C(=O)N4[C@@H](CC[C@@H](C)[C@@H]4c4ccc(NC(C)=O)cc4)C(=O)N32)cc1	-15.9	-0.1	-2.6
Cn1c(N)c(Sc2ccc(F)cc2)c(=O)n(C)c1=O	.	-0.7	.
CCN1CNC(=S)N(Cc2ccccc2)C1	4.1	0.3	-1.2
CCOC(=O)c1cc(-c2ccc3c(c2)OCCO3)nc2c1c(C)nn2CCC#N	-41.2	9.0*	-31.6
Cc1cc(C2(c3ccc(O)c(C)c3)OC(=O)c3ccccc32)ccc1O	-6.3	4.7	0.7
O=C(c1ccc(Cl)cc1)c1oc2ccccc2c1CS(=O)(=O)c1ccccc1	-14.9	1.6	-3.3
O=C(OCc1cncs1)c1ccccc1	.	0.0	.
COCCNC(=O)C(=O)NNC(=O)c1ccccc1OC	.	-0.4	.
Cc1ccc(-c2nc(CN(C)Cc3ccc4nccnc4c3)c(C)o2)s1	.	1.2	.
NN=C1c2cc([N+](=O)[O-])ccc2-c2ccc([N+](=O)[O-])cc21	.	0.4	.
